According to ChEMBL document CHEMBL1124289, “6-(Alkylamino)-9-benzyl-9H-purines. A new class of anticonvulsant agents” (1988):

How the values were obtained:
Assay type in all cases: functional
[1] = system: Rattus norvegicus; assay: Protective effects in maximal electroshock induced seizures in rats following i.p. administration.; settings: ip
Outline: (§1)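 Male Sprague-Dawley rats, compound given orally or ip as a solution or fine dispersion in water or 5% methylcellulose before maximal electroshock. ED50 is the dose protecting 50% against hind-limb extension, by the Miller–Tainter method. Either ≥12 animals per dose at four doses (with standard error) or three doses with six animals per point.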

[2] = system: Rattus norvegicus; assay: Ability to protect Sprague-Dawley male rats against maximal electroshock-induced seizures (MES) intraperitoneally. Inhibition at 25 mg/kg; settings: ip, route intraperitoneal
Outline: (§2)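 Male Sprague-Dawley rats dosed with compound as a solution or fine dispersion in water or 5% methylcellulose, then given maximal electroshock. Protection means abolition of the hind-limb extensor component.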

[3] = species on record: Rattus norvegicus; assay: Ability to protect Sprague-Dawley male rats against maximal electroshock-induced seizures (MES) perorally; settings: po; outline: as §1
[4] = system: Rattus norvegicus; assay: Ability to protect Sprague-Dawley male rats against maximal electroshock-induced seizures (MES) intraperitoneally; Inhibition at 12.5 mg/kg; settings: ip, route intraperitoneal; outline: as §2
[5] = system: Rattus norvegicus; assay: Ability to protect Sprague-Dawley male rats against maximal electroshock-induced seizures (MES) per orally; Inhibition at 25 mg/kg; settings: po; outline: as §2

`CN(C)c1ncnc2c1ncn2Cc1cccc(F)c1` gave an ED50 [1] of 8.4 mg/kg.

With `CN(C)c1ncnc2c1ncn2C` the inhibition in vivo at 25 mg/kg [2] was 33%.

Compound `CCN(C)c1ncnc2c1ncn2Cc1ccccc1` has an ED50 [1] of 8 mg/kg and an ED50 [3] of 30 mg/kg.

With `CSc1ncnc2c1ncn2Cc1ccccc1` [9-BENZYL-6-METHYLSULFANYL-9H-PURINE] the inhibition in vivo at 25 mg/kg [2] was 30%.

Compound `CN(C)c1ncnc2c1ncn2-c1ccccc1` has an inhibition in vivo at 12.5 mg/kg [4] of 0%.

Work on `Cc1cccc(Cn2cnc3c(N(C)C)ncnc32)c1` yielded an ED50 [1] of 25 mg/kg.

For `CN(C)c1ncnc2c1ncn2Cc1ccccc1N`, the ED50 [1] was 20 mg/kg.

With `CN(C)c1ncnc2c1ncn2Cc1ccccc1Cl` the inhibition in vivo at 25 mg/kg [2] was 84%.

`Nc1ncnc2c1ncn2Cc1ccccc1` [9-BENZYL-9H-ADENINE] was tested, and the inhibition in vivo at 25 mg/kg [2] was 33%.

`CN(C)c1ncnc2c1ncn2Cc1ccco1` showed an ED50 [1] of 18 mg/kg.

Work on `COc1ncnc2c1ncn2Cc1ccccc1` [9-BENZYL-6-METHOXY-9H-PURINE] yielded an ED50 [1] of 10 mg/kg and an ED50 [3] of 21 mg/kg.

In the case of `CN(C=O)c1ncnc2c1ncn2Cc1ccccc1`, the inhibition in vivo at 25 mg/kg [2] is reported as 0%.

`CN(C)c1ncnc2c1ncn2Cc1ccc(Cl)cc1` gave an inhibition in vivo at 25 mg/kg [2] of 0%.

In the case of `CN(C)c1ncnc2c1ncn2Cc1ccc(F)cc1`, the inhibition in vivo at 25 mg/kg [2] is reported as 33%.

With `OCCNc1ncnc2c1ncn2Cc1ccccc1` the inhibition in vivo at 25 mg/kg [2] was 84% and the inhibition in vivo at 25 mg/kg [5] was 17%.

With `CN(c1ncnc2c1ncn2Cc1ccccc1)C1CCCC1` the inhibition in vivo at 25 mg/kg [2] was 17%.

`C[C@@H](c1ccccc1)n1cnc2c(N(C)C)ncnc21` gave an inhibition in vivo at 25 mg/kg [2] of 33%.

In the case of `CN(C)c1ncnc2c1ncn2Cc1cccc(C(F)(F)F)c1`, the ED50 [1] is reported as 12 mg/kg.

In the case of `CN(C)c1ncnc2c1ncn2Cc1ccc(C#N)cc1`, the inhibition in vivo at 25 mg/kg [2] is reported as 0%.

`CN(C)c1ncnc2c1ncn2Cc1cc(Cl)cc(Cl)c1` showed an ED50 [1] of 7 mg/kg.

With `CN(C)c1ncnc2c1ncn2Cc1cccc(Br)c1` the ED50 [1] was 13 mg/kg.

With `CN(C)c1ncnc2c1ncn2Cc1ccc(Cl)c(Cl)c1` the inhibition in vivo at 25 mg/kg [2] was 0%.

`Oc1ncnc2c1ncn2Cc1ccccc1` gave an inhibition in vivo at 25 mg/kg [2] of 17%.

With `Cc1ccccc1Cn1cnc2c(N(C)C)ncnc21` the ED50 [1] was 9 mg/kg.

Work on `CN(C)c1ncnc2c1ncn2Cc1ccc(O)cc1` yielded an inhibition in vivo at 25 mg/kg [2] of 0%.

With `COc1ccc(Cn2cnc3c(N(C)C)ncnc32)cc1` the inhibition in vivo at 25 mg/kg [2] was 0%.

For `CN(C)c1ncnc2c1ncn2Cc1ccccc1[N+](=O)[O-]`, the ED50 [1] was 25 mg/kg.

With `CN(C)c1ncnc2c1ncn2Cc1cccc(OCc2ccccc2)c1` the inhibition in vivo at 25 mg/kg [2] was 33%.

`O=C1NC(=O)C(c2ccccc2)(c2ccccc2)N1` [PHENYTOIN] gave an ED50 [1] of 9.6 mg/kg and an ED50 [3] of 20 mg/kg.

`CN(C)c1ncnc2c1ncn2Cc1ccc(N)cc1` gave an ED50 [1] of 25 mg/kg.

`CN(C)c1ncnc2c1ncn2Cc1cccc(C#N)c1` showed an inhibition in vivo at 25 mg/kg [2] of 17%.

Compound `CN(C)c1ncnc2c1ncn2Cc1ccccc1` has an ED50 [1] of 6 mg/kg and an ED50 [3] of 12 mg/kg.

`c1ccc(Cn2cnc3c(N4CCC4)ncnc32)cc1` was tested, and the inhibition in vivo at 25 mg/kg [2] was 17%.

Work on `COc1cccc(Cn2cnc3c(N(C)C)ncnc32)c1` yielded an ED50 [1] of 12.5 mg/kg.

Compound `c1ccc(Cn2cnc3c(NC4CC4)ncnc32)cc1` has an ED50 [1] of 8.6 mg/kg.

For `CN(C)c1ncnc2c1ncn2Cc1ccc([N+](=O)[O-])cc1`, the inhibition in vivo at 25 mg/kg [2] was 0%.

In the case of `COc1ccccc1Cn1cnc2c(N(C)C)ncnc21`, the inhibition in vivo at 25 mg/kg [2] is reported as 0%.

Work on `CNc1ncnc2c1ncn2Cc1ccccc1` yielded an ED50 [1] of 5 mg/kg and an ED50 [3] of 12 mg/kg.

In the case of `C[C@H](c1ccccc1)n1cnc2c(N(C)C)ncnc21`, the inhibition in vivo at 25 mg/kg [2] is reported as 33%.

`CN(C)c1ncnc2c1ncn2Cc1cccc(O)c1` was tested, and the inhibition in vivo at 25 mg/kg [2] was 0%.

Compound `CC(C)N(C)c1ncnc2c1ncn2Cc1ccccc1` has an inhibition in vivo at 25 mg/kg [2] of 17%.

For `Cc1ccc(Cn2cnc3c(N(C)C)ncnc32)cc1`, the inhibition in vivo at 25 mg/kg [2] was 0%.

In the case of `CN(C)c1ncnc2c1ncn2Cc1cccc([N+](=O)[O-])c1`, the inhibition in vivo at 25 mg/kg [2] is reported as 17%.

Work on `c1ccc(Cn2cnc3c(Nc4ccccc4)ncnc32)cc1` yielded an inhibition in vivo at 25 mg/kg [2] of 0%.

`CN(C)c1ncnc2c1ncn2CC1CCCCC1` gave an inhibition in vivo at 25 mg/kg [2] of 0%.

`CN(C)c1ncnc2c1ncn2CCc1ccccc1` showed an inhibition in vivo at 25 mg/kg [2] of 33%.

Compound `CN(C)c1ncnc2c1ncn2Cc1cccc(I)c1` has an ED50 [1] of 11 mg/kg.

`CN(C)c1ncnc2c1ncn2Cc1ccccc1F` showed an ED50 [1] of 8.8 mg/kg.

With `CN(C)c1ncnc2c1ncn2Cc1cccs1` the ED50 [1] was 10 mg/kg.

With `CN(C)c1ncnc2c1ncn2Cc1cccc(Cl)c1` the ED50 [1] was 4.5 mg/kg and the ED50 [3] was 18 mg/kg.

`c1ccc(Cn2cnc3cncnc32)cc1` [9-BENZYL-9H-PURINE] gave an inhibition in vivo at 25 mg/kg [2] of 33%.
